Screening data deposited in PubChem by several laboratories.
PMI activator = phosphomannose isomerase (human) activation; P34949; purified human PMI, coupled resazurin fluorescence, 20 min; stronger effect = higher value; 1 = vehicle control, 0 substrate-free wells; activation factor at 20 µM; 190,000 compounds, 0.005% hits;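 active means activation factor of 2 or more at 20 µM, relative to plate controls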
Target sequence (P34949 whole entry, looked up): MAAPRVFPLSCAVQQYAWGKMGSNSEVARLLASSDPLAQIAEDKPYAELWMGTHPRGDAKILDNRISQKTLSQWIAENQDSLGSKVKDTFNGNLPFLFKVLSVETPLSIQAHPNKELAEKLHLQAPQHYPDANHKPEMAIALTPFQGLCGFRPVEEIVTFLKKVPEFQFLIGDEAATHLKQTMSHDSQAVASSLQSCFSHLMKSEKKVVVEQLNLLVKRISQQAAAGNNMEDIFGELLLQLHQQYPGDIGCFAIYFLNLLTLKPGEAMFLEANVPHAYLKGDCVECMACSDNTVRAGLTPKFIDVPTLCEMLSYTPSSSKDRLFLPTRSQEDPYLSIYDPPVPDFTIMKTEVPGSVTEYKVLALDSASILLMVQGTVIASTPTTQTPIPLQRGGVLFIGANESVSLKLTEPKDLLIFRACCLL
WT yeast gro inh = growth inhibition of WT yeast, mitochondrial fusion screen | mitochondrial fusion phenotypic screen, WT strain | inhibition, % at 10 µM | 190,000 compounds, 2.1% hits | AID 1362; in the data active means inhibition above about 58%; tested in S. cerevisiae
Lmaj promast = inhibitors of Leishmania major promastigote growth | Leishmania major promastigotes, resazurin fluorescence viability | 200,000 compounds, 9% hits | AID 1063 | inhibition, % at 10 µM; in the data active means inhibition above about 50%;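 further: promastigotes grown with compound for 44 hours at 28 °C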
Diaphorase act = counter-screen for diaphorase-based assays: diaphorase activators and chemical reducers. 190,000 compounds, 0.005% hits. activation factor at 20 µM. Diaphorase/resazurin coupled assay, resorufin fluorescence, 16 min; stronger effect = higher value; 1 = vehicle wells, 0 = NADH-free wells. AID 1229;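 active means diaphorase activity raised at least twofold by the compound at 20 µM; inactive means activation factor below 2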
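Material: bacterial diaphorase enzyme (C. kluyveri); amount: enzyme 0.07 U/mL final; reagent: NADH substrate 0.114 mM plus resazurin dye 0.1 mM, final; doses: single compound dose of 20 µM, 1% DMSO final; timing: 16 min enzyme reaction, ambient temperature; measured by: fluorescence of resorufin, 544 nm excitation, 590 nm emission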
PMI act satM6P = activators of human phosphomannose isomerase at near-saturating mannose 6-phosphate; coupled PMI enzyme assay, resazurin fluorescence, 20 min; stronger effect = higher value; 1 = untreated enzyme, 0 = substrate-free blank; activation factor at 20 µM; 190,000 compounds, 0.34% hits; AID 1216;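 active means activation factor of 2 or more at 20 µM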
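test system = human PMI in coupled enzyme assay | medium = HEPES-buffered pH 7.4 with magnesium and detergent | also added = 1.0 mM mannose-6-phosphate substrate with 0.22 mM NADP+ | compound = 20 µM single dose | times = 20 min incubation at room temperature | measured by = resorufin fluorescence (Ex 544/Em 590 nm) from resazurin via diaphorase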
* hit, by the source's call. Shown are actives, neighbours in structure and some others; about 10% of the full set was active somewhere.

`CC(=O)N1CCN(CC(O)COc2ccc(OCc3ccccc3)cc2)CC1` (stereo not drawn) gave PMI activator 0.9, WT yeast gro inh -4, Lmaj promast 32, Diaphorase act 0.9 and PMI act satM6P 0.9.
Screening Cc1nc(-c2ccc(NC(=O)c3ccccc3Br)cc2)cs1 returned PMI activator 0.9, WT yeast gro inh 13, Lmaj promast 71*, Diaphorase act 0.8 and PMI act satM6P 0.8.
For O=C1CC(SCc2nc3ccccc3[nH]2)C(=O)N1c1ccc(F)c(Cl)c1 (stereo not drawn) the results were PMI activator 0.9, WT yeast gro inh -13, Lmaj promast -6, Diaphorase act 0.9 and PMI act satM6P 0.9.
O=P(Cc1ccccn1)(c1ccccc1)c1ccccc1 was read as PMI activator 0.9, WT yeast gro inh 4, Lmaj promast -5, Diaphorase act 1 and PMI act satM6P 1.
For CC(=O)Nc1cc(C(=O)N2CCc3ccccc3C2)ccc1Sc1ccc(Cl)cc1 the results were PMI activator 0.8, WT yeast gro inh 38, Lmaj promast -5, Diaphorase act 0.8 and PMI act satM6P 1.
For O=[N+]([O-])c1ccc(CN2CCOCCOCCN(Cc3ccc([N+](=O)[O-])cc3)CCOCC2)cc1 the results were PMI activator 0.9, WT yeast gro inh 3, Lmaj promast 80*, Diaphorase act 0.9 and PMI act satM6P 1.
For CCOC(=O)N=Nc1c(O)n(CC(=O)OC)c2ccccc12 the results were PMI activator 1, WT yeast gro inh 14, Lmaj promast 3, Diaphorase act 0.9 and PMI act satM6P 0.9.
For COc1ccccc1-c1nnc(NC(=O)c2ccc(S(=O)(=O)N(C)Cc3ccccc3)cc2)o1 the results were PMI activator 1.3, WT yeast gro inh -18, Lmaj promast 97*, Diaphorase act 1 and PMI act satM6P 1.3.
For CCN(CC)Cc1c(O)ccc2c([N+](=O)[O-])c(C)n(-c3ccc(OC)cc3)c12 the results were PMI activator 1.1, WT yeast gro inh -1, Lmaj promast 69*, Diaphorase act 0.9 and PMI act satM6P 1.1.
CC1CCC(C(C)C)C(OCC(O)CNC(C)c2ccccc2)C1 (stereo not drawn) was read as PMI activator 0.9, WT yeast gro inh 67*, Lmaj promast 77*, Diaphorase act 1 and PMI act satM6P 1.
For Cc1ccc(SCCNC(=S)Nc2ccc(C)c(C)c2)cc1 the results were PMI activator 1, WT yeast gro inh 65, Lmaj promast 9, Diaphorase act 0.9 and PMI act satM6P 1.
Screening CN1CCC(N(C)CC(O)c2ccccc2)CC1 (stereo not drawn) returned PMI activator 1, WT yeast gro inh 11, Lmaj promast -6, Diaphorase act 0.9 and PMI act satM6P 1.
O=C(N/N=C/c1ccccn1)c1ccc([N+](=O)[O-])cc1 was read as PMI activator 0.9, WT yeast gro inh -2, Lmaj promast 55*, Diaphorase act 0.9 and PMI act satM6P 0.7.
COc1cccc(/C=C/C(=O)c2c(O)cc(C)oc2=O)c1O was read as PMI activator 0.9, WT yeast gro inh -39, Lmaj promast 97*, Diaphorase act 0.9 and PMI act satM6P 1.
`Cc1cccc(CN2CCCC(C(=O)c3ccc4c5c(cccc35)CC4)C2)n1` (stereo not drawn) gave PMI activator 0.9, WT yeast gro inh 32, Lmaj promast 53*, Diaphorase act 0.8 and PMI act satM6P 0.9.
`CC1(C(=O)NC(=S)NNC(=O)c2ccncc2)CCCCC1` gave PMI activator 1.1, WT yeast gro inh 2, Lmaj promast 2, Diaphorase act 0.6 and PMI act satM6P 1.2.
For CC(C)C(NC(=O)c1ccc(C(C)(C)C)cc1)C(=O)OCC(=O)NC(=O)Cc1ccccc1 (stereo not drawn) the results were PMI activator 0.8, WT yeast gro inh 17, Lmaj promast 50*, Diaphorase act 0.8 and PMI act satM6P 0.8.
For CSc1nc(C)c(C(=O)C[n+]2ccc(C)cc2)cc1C#N the results were PMI activator 1.1, WT yeast gro inh -1, Lmaj promast 1, Diaphorase act 1.1 and PMI act satM6P 1.1.
`C#CCSc1nc2[nH]ncc2c(=O)[nH]1` gave PMI activator 1, WT yeast gro inh -6, Lmaj promast 53*, Diaphorase act 1 and PMI act satM6P 0.9.
`O=C(O)c1ccc(-c2nc(-c3ccccc3)c(-c3ccccc3)[nH]2)cc1` gave PMI activator 1.1, WT yeast gro inh 14, Lmaj promast 89*, Diaphorase act 0.9 and PMI act satM6P 1.1.
Screening O=C(CN1CCCC1)Nc1ccc2c(c1)CCC2 returned PMI activator 0.9, WT yeast gro inh -19, Lmaj promast -1, Diaphorase act 0.9 and PMI act satM6P 1.
For COCCc1ccc(OCC(O)CNC(C)C)cc1 (stereo not drawn) the results were PMI activator 0.9, WT yeast gro inh -9, Lmaj promast 22, Diaphorase act 0.9 and PMI act satM6P 1.
`c1ccc(SCCOCCn2cncn2)cc1` gave PMI activator 0.8, WT yeast gro inh 16, Lmaj promast 1, Diaphorase act 0.8 and PMI act satM6P 0.9.
`CC(C)(C)n1nnnc1C(c1ccncc1)N1CCN(c2ccc(O)cc2)CC1` (stereo not drawn) gave PMI activator 0.6, WT yeast gro inh -9, Lmaj promast 9, Diaphorase act 0.7 and PMI act satM6P 0.7.
Clc1ccc(-n2c(SC/C=C/c3ccccc3)nnc2-c2cccnc2)cc1 was read as PMI activator 0.9, WT yeast gro inh 23, Lmaj promast 74*, Diaphorase act 0.8 and PMI act satM6P 1.
Screening O=C1C2CCCCC2C(=O)N1c1ccc(NC2CCCCC2)c([N+](=O)[O-])c1 (stereo not drawn) returned PMI activator 0.7, WT yeast gro inh 16, Lmaj promast 52*, Diaphorase act 0.8 and PMI act satM6P 0.8.
For CC(NC(=O)c1ccc([N+](=O)[O-])cc1[N+](=O)[O-])c1ccc(-c2ccccc2)cc1 (stereo not drawn) the results were PMI activator 1, WT yeast gro inh 20, Lmaj promast 23, Diaphorase act 1 and PMI act satM6P 0.9.
`CCCn1c(N2CCC(Cc3ccccc3)CC2)nc2c1c(=O)[nH]c(=O)n2C` gave PMI activator 0.9, WT yeast gro inh 68*, Lmaj promast 20, Diaphorase act 0.8 and PMI act satM6P 0.9.
Screening CNS(=O)(=O)c1ccc(N2CCCC2)c([N+](=O)[O-])c1 returned PMI activator 0.9, WT yeast gro inh -14, Lmaj promast -2, Diaphorase act 0.9 and PMI act satM6P 0.9.
Screening Nc1nnc(/C=C/c2ccccc2)s1 returned PMI activator 1, WT yeast gro inh 8, Lmaj promast -1, Diaphorase act 1 and PMI act satM6P 1.1.
